Columns and labels:
[1] = Inhibition of Voltage-dependent N-type calcium channel in human IMR32 cells by FLIPR based Ca(2+) flux assay; assay type: cell-based, IMR-32
Outline: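 IMR32 cells were plated at 120,000/well and grown 48 h at 37 °C, 5% CO₂. Cells were loaded with Calcium 4 dye in HBSS/1 mM HEPES pH 7.4 for 1.5 h at room temperature, with antagonists present for 1 h of loading.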

[2] = Inhibition of L-type calcium channel in mouse ND7/23 cells by FLIPR based Ca(2+) flux assay; assay type: cell-based
Outline: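 ND7/23 cells were grown in DMEM with 10% heat-inactivated FBS and seeded at 5.0 × 10⁴ cells/well. After 24 h at 37 °C, 5% CO₂, cells were loaded with calcium dye in HBSS/20 mM HEPES pH 7.4 for 1.5 h at room temperature. Compounds were added for 3 min, then channels were activated with HBSS containing 50 mM KCl/2.5 mM CaCl₂.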

[3] = target: Voltage-dependent N-type calcium channel subunit alpha-1B (Rattus norvegicus) (UniProt Q02294); conditions: HEK293, 0.3 uM
[4] = target: Voltage-dependent N-type calcium channel subunit alpha-1B (Rattus norvegicus) (UniProt Q02294); conditions: HEK293, 0.3 uM; remark: listed apart in the source
Rattus norvegicus [5] = assay: Analgesic activity in ip dosed Sprague-Dawley rat osteoarthritis pain model assessed as increase in maximum compressive grip force dosed 30 mins before grip force assessment; assay type: functional, organism-based
Outline: (§1)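 Male Sprague-Dawley rats (200–350 g) were tested at least 21 days after MIA injection. Dosing was 3, 10 or 30 mg/kg ip in 10% DMSO/PEG 400, 30 min before testing; n = 12 per group. Hindlimb grip force was measured twice ~2 min apart to get CFmax, normalised to body weight. Vehicle group set as 0%, age-matched naive group as 100%.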

Rattus norvegicus [6] = assay: Analgesic activity in ip dosed Sprague-Dawley rat acute inflammatory pain model assessed as reduction in carrageenan-induced thermal hypersensitivity of paw withdrawal latency dosed 30 mins before thermal hypersensitivity assessment; assay type: functional, organism-based
Outline: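 Male rats 200–350 g; 10% DMSO/PEG400 vehicle; doses 3, 10, 30 mg/kg ip, n = 6. Carrageenan is injected into the plantar surface of the right hind paw. After 2 h, a Hargreaves radiant heat stimulus is applied on 30 °C glass, with cut-off 20.48 s. Both paws are tested in 3 trials about 5 min apart. Latency is taken as the mean of the two shortest readings.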

[7] = Protein binding in plasma; assay type: ADME, cell-free; conditions: read-out: PPB
Rattus norvegicus [8] = assay: Analgesic activity in Sprague-Dawley rat acute inflammatory pain model assessed as inhibition of carrageenan-induced thermal hypersensitivity of paw withdrawal latency at 30 mg/kg, ip dosed 30 mins before thermal hypersensitivity assessment; assay type: functional; conditions: route intraperitoneal
Outline: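 Male Sprague-Dawley rats (200–350 g) received 3, 10 or 30 mg/kg ip in 10% DMSO/PEG 400, n = 6. Dosing was 30 min before testing, and testing was 2 h after intraplantar carrageenan in the right hind paw. Hargreaves radiant heat on 30 °C glass, 4.50 amp, 20.48 s cutoff; each paw tested 3 times ~5 min apart. PWL is the mean of the two shortest latencies.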

Rattus norvegicus [9] = assay: Neurotoxicity in Sprague-Dawley rat assessed as induction of rotarod performance deficit at 3 to 30 mg/kg, ip and measured once animals were placed back on rotarod apparatus for 3 consecutive testing trials 30 mins following compound dosing; assay type: toxicity, organism-based; set-up: dose 3-30 mg/kg, route intraperitoneal; conditions: in vivo, 0.5 h
Outline: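 Male rats first receive three training sessions on an accelerating rod, 0–20 rpm over 60 s. Dosing is 3, 10, 30 mg/kg ip in 10% DMSO/PEG400, n = 6 per group. There are 3 consecutive trials at 30 min post-dose, recording fall latency with a 60 s cut-off.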

Rattus norvegicus [10] = assay: Analgesic activity in Sprague-Dawley rat persistent pain model assessed as inhibition of flinching behavior at 30 mg/kg, ip dosed 30 mins before formalin challenge measured for 20 mins following formalin challenge; assay type: functional; conditions: route intraperitoneal
Outline: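 Male Sprague-Dawley rats (200–350 g) were dosed ip in 10% DMSO/PEG 400 (3, 10, 30 mg/kg; n = 6) 30 min before formalin. They then received 50 µl of 5% formalin s.c. into the dorsal right hind paw. Flinches of the injected paw were counted 30–50 min after injection (phase II), sampling one 60 s period per 5 min interval.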

Rattus norvegicus [11] = assay: Cardiovascular toxicity in anesthetized Sprague-Dawley rat assessed as changes in mean arterial pressure at 10 mg/kg, iv by hemodynamic function study; assay type: organism-based, Artery; set-up: dose 10 mg/kg, route intravenous; conditions: in vivo
[12] = Bioavailability in ip dosed Sprague-Dawley rat; assay type: ADME, organism-based; conditions: in vivo
[13] = Stability in human liver microsomes assessed as compound remaining measured after 30 mins; assay type: ADME, Microsome; conditions: read-out: Stability
Outline: (§2)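 Compound is incubated with human or rat liver microsomes, and percent parent remaining is measured after 30 min.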

Rattus norvegicus [14] = assay: Analgesic activity in Sprague-Dawley rat persistent pain model assessed as inhibition of flinching behavior at 10 mg/kg, ip dosed 30 mins before formalin challenge measured for 20 mins following formalin challenge
Rattus norvegicus [15] = assay: Cardiovascular toxicity in anesthetized Sprague-Dawley rat assessed as changes in heart rate at 10 mg/kg, iv by hemodynamic function study; assay type: organism-based; set-up: dose 10 mg/kg, route intravenous; conditions: in vivo
Rattus norvegicus [16] = assay: Cardiovascular toxicity in anesthetized Sprague-Dawley rat assessed as changes in dp/dt rate at 10 mg/kg, iv by hemodynamic function study; assay type: organism-based; set-up: dose 10 mg/kg, route intravenous; conditions: in vivo
[17] = Aqueous solubility of the compound; assay type: physicochemical; conditions: buffer
[18] = target: Voltage-gated L-type calcium channel (Rattus norvegicus, UniProt P22002+Q02485+P27732); assay: Inhibition of L-type calcium channel in Sprague-Dawley rat aorta assessed as relaxation of Kcl-induced tissue contraction by aortic ring relaxation assay; assay type: tissue-based
[19] = Therapeutic index, ratio of cardiovascular effect in Sprague-Dawley rat at 10 mg/kg, iv to EC50 for analgesic activity in ip dosed Sprague-Dawley rat osteoarthritis pain model; assay type: organism-based; set-up: dose 10 mg/kg, route intravenous; conditions: in vivo, read-out: TI
[20] = Stability in rat liver microsomes assessed as compound remaining measured after 30 mins; assay type: ADME, Microsome; conditions: read-out: Stability; outline: as §2
Rattus norvegicus [21] = assay: Analgesic activity in Sprague-Dawley rat osteoarthritis pain model assessed as increase in maximum compressive grip force at 30 mg/kg, ip dosed 30 mins before grip force assessment; assay type: functional; conditions: route intraperitoneal; outline: as §1
[22] = target: Voltage-dependent N-type calcium channel subunit alpha-1B (Rattus norvegicus, UniProt Q02294); assay: Inhibition of rat Cav2.2 expressed in HEK293 cells under inactivating depolarizing conditions at holding potential of -80 to -95 mV and stepped to 0 mV once every 5 seconds by whole cell patch clamp assay
[23] = Homo sapiens, IMR-32, read-out: IC50
[24] = Homo sapiens, IMR-32, read-out: pIC50 (converted)

Sequence of Voltage-dependent N-type calcium channel subunit alpha-1B (Rattus norvegicus) (Q02294 whole entry, looked up): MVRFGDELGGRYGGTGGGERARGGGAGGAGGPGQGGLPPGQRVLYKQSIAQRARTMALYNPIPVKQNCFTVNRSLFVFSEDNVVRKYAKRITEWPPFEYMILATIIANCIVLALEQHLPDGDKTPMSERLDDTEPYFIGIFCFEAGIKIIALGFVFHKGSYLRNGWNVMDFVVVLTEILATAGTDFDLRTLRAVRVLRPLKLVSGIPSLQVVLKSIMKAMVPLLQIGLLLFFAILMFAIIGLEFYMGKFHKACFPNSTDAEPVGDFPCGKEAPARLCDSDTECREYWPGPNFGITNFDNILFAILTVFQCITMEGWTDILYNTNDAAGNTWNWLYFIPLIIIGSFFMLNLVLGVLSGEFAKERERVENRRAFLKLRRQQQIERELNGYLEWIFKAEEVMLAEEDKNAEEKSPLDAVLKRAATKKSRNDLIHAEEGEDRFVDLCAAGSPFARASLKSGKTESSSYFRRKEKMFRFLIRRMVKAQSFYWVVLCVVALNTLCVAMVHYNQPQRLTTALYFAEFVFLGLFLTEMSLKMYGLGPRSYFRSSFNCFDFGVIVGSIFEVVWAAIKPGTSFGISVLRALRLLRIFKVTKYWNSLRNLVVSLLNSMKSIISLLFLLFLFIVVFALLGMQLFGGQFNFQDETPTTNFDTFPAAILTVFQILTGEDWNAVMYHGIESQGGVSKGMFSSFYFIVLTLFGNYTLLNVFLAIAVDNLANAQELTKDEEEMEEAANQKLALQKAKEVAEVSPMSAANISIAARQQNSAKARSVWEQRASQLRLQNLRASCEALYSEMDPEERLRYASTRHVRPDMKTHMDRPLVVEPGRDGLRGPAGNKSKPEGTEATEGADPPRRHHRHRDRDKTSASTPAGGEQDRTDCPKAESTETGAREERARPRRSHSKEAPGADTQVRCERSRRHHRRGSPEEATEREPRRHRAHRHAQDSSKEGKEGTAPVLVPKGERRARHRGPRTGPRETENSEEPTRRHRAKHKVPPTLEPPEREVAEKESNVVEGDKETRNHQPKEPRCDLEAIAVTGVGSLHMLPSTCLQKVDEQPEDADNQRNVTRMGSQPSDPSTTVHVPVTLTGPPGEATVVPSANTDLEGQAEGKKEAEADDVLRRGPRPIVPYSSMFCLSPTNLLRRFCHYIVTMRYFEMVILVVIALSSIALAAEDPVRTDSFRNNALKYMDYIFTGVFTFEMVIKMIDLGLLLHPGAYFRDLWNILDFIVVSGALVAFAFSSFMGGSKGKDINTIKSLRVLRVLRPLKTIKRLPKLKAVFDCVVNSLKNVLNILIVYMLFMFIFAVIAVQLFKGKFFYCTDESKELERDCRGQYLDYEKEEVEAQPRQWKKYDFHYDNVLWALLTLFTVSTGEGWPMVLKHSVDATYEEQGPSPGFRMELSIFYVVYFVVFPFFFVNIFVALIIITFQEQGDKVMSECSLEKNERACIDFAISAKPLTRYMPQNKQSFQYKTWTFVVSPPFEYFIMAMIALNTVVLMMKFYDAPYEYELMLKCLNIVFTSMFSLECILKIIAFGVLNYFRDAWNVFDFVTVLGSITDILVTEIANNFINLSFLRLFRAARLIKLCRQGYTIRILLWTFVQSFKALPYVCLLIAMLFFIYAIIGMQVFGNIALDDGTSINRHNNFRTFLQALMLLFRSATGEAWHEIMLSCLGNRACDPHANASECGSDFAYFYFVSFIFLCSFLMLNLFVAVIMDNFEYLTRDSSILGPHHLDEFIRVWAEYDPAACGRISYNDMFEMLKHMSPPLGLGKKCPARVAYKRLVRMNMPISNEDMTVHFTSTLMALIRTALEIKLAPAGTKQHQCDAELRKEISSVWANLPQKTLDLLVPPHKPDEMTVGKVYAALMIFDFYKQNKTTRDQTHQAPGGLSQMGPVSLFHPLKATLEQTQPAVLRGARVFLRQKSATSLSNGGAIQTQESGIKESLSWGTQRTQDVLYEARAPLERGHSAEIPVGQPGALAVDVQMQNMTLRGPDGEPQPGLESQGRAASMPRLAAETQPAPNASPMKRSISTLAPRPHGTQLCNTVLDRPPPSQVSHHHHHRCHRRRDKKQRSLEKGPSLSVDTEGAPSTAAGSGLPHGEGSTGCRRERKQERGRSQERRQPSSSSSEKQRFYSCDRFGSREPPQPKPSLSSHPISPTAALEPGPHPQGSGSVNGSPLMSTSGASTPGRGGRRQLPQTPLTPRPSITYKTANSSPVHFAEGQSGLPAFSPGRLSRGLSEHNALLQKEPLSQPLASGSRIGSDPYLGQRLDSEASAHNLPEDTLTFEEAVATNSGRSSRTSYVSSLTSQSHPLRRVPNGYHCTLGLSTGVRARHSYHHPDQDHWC
Sequence of Voltage-dependent N-type calcium channel subunit alpha-1B (Q02294 whole entry): as the sequence (Q02294 whole entry, looked up) above

Compound | IC50 [1, 23] | IC50 [1, 24] | IC50 ([2]; read-out: IC50) | IC50 ([2]; read-out: pIC50 (converted)) | other results
O=C(N[C@H]1CC[C@H]2CN(Cc3cccc(F)c3)C[C@H]21)C(C1CCCCC1)C1CCCCC1 | 0.99 µM | 0.977 µM | > 30 µM |  | 
O=C(N[C@H]1CC[C@H]2CN(Cc3ccccc3)C[C@H]21)C(C1CCCCC1)C1CCCCC1 (relative stereo) |  |  | > 30 µM |  | pIC50 ([1]; imr-32): 5.33; IC50 ([1]; imr-32, read-out: IC50): 4.67 µM
O=C(N[C@H]1CC[C@H]2CN(Cc3cccc(C(F)(F)F)c3)C[C@H]21)C1CCCCC1 (racemic) | 1.26 µM | 1.26 µM | 16.1 µM | 16.2 µM | 
CC(C)C(C(=O)N[C@@H]1CC[C@@H]2CN(Cc3ccccc3)C[C@@H]21)c1ccccc1 (mixture of isomers) | 1.46 µM | 1.48 µM | 7.21 µM | 7.24 µM | 
O=C(N[C@H]1CC[C@H]2CN(Cc3cccc(C(F)(F)F)c3)C[C@H]21)C1CCCC1 (relative stereo) | 2.31 µM | 2.29 µM | 12.8 µM | 12.9 µM | 
O=C(N[C@H]1CC[C@H]2CN(Cc3ccccc3F)C[C@H]21)C(C1CCCCC1)C1CCCCC1 | 1.12 µM | 1.12 µM | > 30 µM |  | 
O=C(N[C@H]1CC[C@H]2CN(Cc3ccccc3)C[C@H]21)C(c1ccccc1)C1CCCC1 (relative stereo) | 0.92 µM | 0.933 µM | 5.15 µM | 5.13 µM | 
O=C(N[C@H]1CC[C@H]2CN(Cc3ccccc3C(F)(F)F)C[C@H]21)C(C1CCCCC1)C1CCCCC1 | 2.43 µM | 2.45 µM | > 30 µM |  | 
CC(C)C(C(=O)N[C@H]1CC[C@H]2CN(Cc3cccc(C(F)(F)F)c3)C[C@H]21)c1ccccc1 (mixture of isomers) | 0.36 µM | 0.355 µM | 5 µM | 5.01 µM | 
Cc1cccc(CN2C[C@@H]3CC[C@H](NC(=O)C(C4CCCCC4)C4CCCCC4)[C@@H]3C2)c1 | 0.86 µM | 0.851 µM | 22.3 µM | 22.4 µM | 
O=C(N[C@H]1CC[C@H]2CN(Cc3cccc(C(F)(F)F)c3)C[C@H]21)C(c1ccccc1)c1ccccc1 (racemic) | 0.67 µM | 0.661 µM | 6.3 µM | 6.31 µM | 
O=C(N[C@H]1CC[C@H]2CN(Cc3ccccc3)C[C@H]21)C1(c2ccccc2)CCCC1 (racemic) | 1.93 µM | 1.95 µM | 4.84 µM | 4.79 µM | 
CCC(CC)C(=O)N[C@H]1CC[C@H]2CN(Cc3cccc(C(F)(F)F)c3)C[C@H]21 (racemic) | 2.07 µM | 2.09 µM | 19 µM | 19.1 µM | 
O=C(N[C@H]1CC[C@H]2CN(Cc3cccc(C(F)(F)F)c3)C[C@H]21)C(C1CCCCC1)C1CCCCC1 [listing 1 of 2 here] |  |  |  |  | inhibition [3]: 77%; inhibition [4]: 49%; Activity (Rattus norvegicus [5]): Dose-dependent effect; Activity (Rattus norvegicus [6]): Dose-dependent effect
O=C(N[C@H]1CC[C@H]2CN(Cc3cccc(OC(F)(F)F)c3)C[C@H]21)C(C1CCCCC1)C1CCCCC1 | 0.51 µM | 0.417 µM | > 30 µM |  | 
O=C(N[C@H]1CC[C@H]2CN(Cc3cccc(C(F)(F)F)c3)C[C@H]21)C(c1ccc(F)cc1)c1ccc(F)cc1 (relative stereo) | 0.64 µM | 0.646 µM | 7.1 µM | 7.08 µM | 
O=C(N[C@H]1CC[C@H]2CN(Cc3ccc(F)cc3)C[C@H]21)C(C1CCCCC1)C1CCCCC1 | 0.74 µM | 0.741 µM | 22.9 µM | 22.9 µM | 
O=C(N[C@H]1CC[C@H]2CN(Cc3cccc(C(F)(F)F)c3)C[C@H]21)C(C1CCCCC1)C1CCCCC1 (relative stereo) |  |  | > 30 µM |  | pIC50 ([1]; imr-32): 5.97; IC50 ([1]; imr-32, read-out: IC50): 1.07 µM
O=C(N[C@H]1CC[C@H]2CN(Cc3ccccc3)C[C@H]21)C(C1CCCCC1)C1CCCCC1 |  |  |  |  | pIC50 ([1]; imr-32): 4.78; IC50 ([1]; imr-32, read-out: IC50): 16.5 µM
O=C(N[C@@H]1CC[C@@H]2CN(Cc3ccccc3)C[C@@H]21)C(c1ccccc1)C1CCCCC1 (mixture of isomers) | 1.06 µM | 1.07 µM | > 30 µM |  | 
O=C(N[C@@H]1CC[C@@H]2CN(Cc3cccc(C(F)(F)F)c3)C[C@@H]21)C(C1CCCCC1)C1CCCCC1 | 1.4 µM |  | > 30 µM |  | 
CCCC(CCC)C(=O)N[C@H]1CC[C@H]2CN(Cc3cccc(C(F)(F)F)c3)C[C@H]21 (relative stereo) | 0.95 µM | 0.955 µM | 20.1 µM | 20.4 µM | 
O=C(N[C@H]1CC[C@H]2CN(Cc3ccccc3)C[C@H]21)C1(c2ccccc2)CCCCC1 (relative stereo) | 1.04 µM | 1.02 µM | 5.56 µM | 5.62 µM | 
O=C(N[C@H]1CC[C@H]2CN(Cc3cccc(C(F)(F)F)c3)C[C@H]21)C1CCCCCC1 (racemic) | 0.56 µM | 0.562 µM | 9.3 µM | 13.8 µM | 
O=C(N[C@H]1CC[C@H]2CN(Cc3cccc(C(F)(F)F)c3)C[C@H]21)C(C1CCCCC1)C1CCCCC1 [listing 2 of 2 here] |  | 0.468 µM |  |  | fraction unbound [7]: < 0.01; Emax at 30 mg/kg (Rattus norvegicus [8]): 67%; IC50 ([1]; imr-32, read-out: IC50): 0.46 µM; Activity (Rattus norvegicus [9]): Non-toxic; inhibition in vivo at 30 mg/kg (Rattus norvegicus [10]): 51%; Activity (Rattus norvegicus [11]): Non-toxic; bioavailability [12]: 41%; remaining at 0.5 h [13]: < 5%; inhibition in vivo at 10 mg/kg (Rattus norvegicus [14]): 51%; Activity (Rattus norvegicus [15]): Non-toxic; Activity (Rattus norvegicus [16]): Non-toxic; solubility [17]: < 3 µM; EC50 [18]: 46 µM; inhibition (INH) ([18]; rat): Dose-dependent effect; selectivity ratio [19]: > 15; EC50 (Rattus norvegicus [5]): 2 µM; remaining at 0.5 h [20]: < 5%; Emax at 30 mg/kg (Rattus norvegicus [21]): 87%; IC50 [22]: 0.041 µM

Source: ChEMBL document CHEMBL2046441, “Synthesis and SAR of 4-aminocyclopentapyrrolidines as N-type Ca²⁺ channel blockers with analgesic activity” (Bioorg Med Chem, 2012)
